{"source": "ChEMBL document CHEMBL4145607", "about": "“Tamarixetin Exhibits Anti-inflammatory Activity and Prevents Bacterial Sepsis by Increasing IL-10 Production” (J Nat Prod, 2018)", "key": {"[1]": {"target": "T1, Toll-like receptor 4 (Mus musculus) (UniProt Q9QUK6)", "T1 sequence (whole entry)": "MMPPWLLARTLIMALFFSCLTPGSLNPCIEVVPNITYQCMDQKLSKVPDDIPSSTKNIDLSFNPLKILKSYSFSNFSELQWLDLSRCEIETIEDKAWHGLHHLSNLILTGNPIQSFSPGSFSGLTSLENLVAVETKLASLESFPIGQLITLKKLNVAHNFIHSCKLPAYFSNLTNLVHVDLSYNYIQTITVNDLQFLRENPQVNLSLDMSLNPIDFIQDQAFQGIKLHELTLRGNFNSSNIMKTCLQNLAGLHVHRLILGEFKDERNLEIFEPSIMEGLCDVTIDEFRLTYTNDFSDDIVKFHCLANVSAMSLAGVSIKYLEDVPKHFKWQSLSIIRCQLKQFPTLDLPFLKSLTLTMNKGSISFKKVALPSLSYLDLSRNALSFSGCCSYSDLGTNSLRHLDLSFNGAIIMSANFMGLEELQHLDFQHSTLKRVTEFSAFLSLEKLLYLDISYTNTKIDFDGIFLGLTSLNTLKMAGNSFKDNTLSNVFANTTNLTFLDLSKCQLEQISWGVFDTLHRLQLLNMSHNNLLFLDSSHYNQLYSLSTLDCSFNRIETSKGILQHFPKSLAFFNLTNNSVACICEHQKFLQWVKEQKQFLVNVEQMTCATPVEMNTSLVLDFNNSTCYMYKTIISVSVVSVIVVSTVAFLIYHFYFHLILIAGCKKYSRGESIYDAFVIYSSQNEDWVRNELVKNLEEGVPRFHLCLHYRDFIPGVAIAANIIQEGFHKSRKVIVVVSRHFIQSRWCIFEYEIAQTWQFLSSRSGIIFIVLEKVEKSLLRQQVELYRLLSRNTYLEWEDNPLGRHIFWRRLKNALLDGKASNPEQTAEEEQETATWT", "test": "Inhibition of LPS-induced TLR4 activation in C57BL/6 mouse BMDC assessed as reduction in IkappaBalpha degradation at 25 uM pretreated for 30 mins followed by LPS-challenge measured after 15 to 90 mins by Western blot analysis", "assay_type": "cell-based", "method_in_brief": "(§1)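 BMDCs were pretreated 30 min with 25 μM compound, then stimulated with LPS 50 ng·mL−1 for the indicated times. Lysates (25 μg protein) were run on 10% SDS-PAGE and immunoblotted for phospho/total ERK, JNK, p38 and Akt, plus COX-2, IκBα and α-tubulin, with ECL detection. Representative of three experiments.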"}, "BMDC [2]": {"test_system": "BMDC", "test": "Inhibition of Escherichia coli DH5alpha infection-induced immune response in C57BL/6 mouse BMDC assessed as reduction in TNFalpha secretion at 25 uM pretreated for 30 mins followed by Escherichia coli DH5alpha infection for 6 hrs by ELISA", "assay_type": "functional, cell-based", "method_in_brief": "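C57BL/6 BMDCs received 25 μM compound and E. coli DH5α, 3 × 10^6 CFU·mL−1. Schedules were: compound 30 min before a 6 h infection; co-addition for 6 h; or compound for 30, 60, 90 or 120 min plus 6 h infection. Supernatant TNF-α, IL-6, IL-10 and IL-12p70 were measured by ELISA. At least three experiments in triplicate.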"}, "BMDC [3]": {"test_system": "BMDC", "test": "Inhibition of Escherichia coli K1 infection-induced immune response in C57BL/6 mouse BMDC assessed as reduction in TNFalpha secretion at 25 uM pretreated for 30 mins followed by Escherichia coli K1 infection for 6 hrs by ELISA", "assay_type": "functional, cell-based", "method_in_brief": "(§2)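 BMDCs from C57BL/6 mice were given 25 μM compound and E. coli K1, […]. Timing was: compound 30 min before a 6 h infection; cotreatment for 6 h; or compound for 30–120 min with 6 h infection. Supernatant cytokines (TNF-α, IL-6, IL-10, IL-12p70) were measured by ELISA. At least three experiments in triplicate.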"}, "BMDC [4]": {"test_system": "BMDC", "test": "Inhibition of LPS-induced immune response in C57BL/6 mouse BMDC assessed as increase in IL10 secretion at 25 uM treated 6 hrs post LPS-challenge measured after 60 to 120 mins by ELISA", "assay_type": "functional, cell-based", "method_in_brief": "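Bone marrow DCs from 6-week-old female C57BL/6 mice, RBC-lysed, cultured in RPMI-1640/10% FBS with 10 ng/mL rmGM-CSF, 37 °C, 5% CO2. Cells given LPS 50 ng/mL for 6 h, then 25 μM compound added for 30, 60, 90 or 120 min. Supernatant TNF-α, IL-6, IL-10, IL-12p70 measured by sandwich ELISA. Mean ± SEM, compared with LPS-only DCs.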"}, "Mus musculus [5]": {"test_system": "Mus musculus", "test": "Antiinflammatory activity in Balb/c mouse model of LPS-induced endotoxemia assessed as reduction in infiltration of immune cells at 1 mg/kg, ip pretreated for 1 hr followed by LPS-challenge measured after 12 hrs by hematoxylin and eosin staining based microscopic analysis", "assay_type": "functional, organism-based", "method_in_brief": "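Dosing was 1 mg·kg−1 i.p. 1 h before LPS 10 mg·kg−1 i.p. in BALB/c mice. At 12 h lungs were perfused and formalin-fixed, then paraffin-embedded. 5 μm sections were H&E-stained and imaged by microscope. Representative of three independent experiments.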"}, "BMDC [6]": {"test_system": "BMDC", "test": "Inhibition of Escherichia coli K1 infection-induced immune response in C57BL/6 mouse BMDC assessed as increase in IL10 secretion at 25 uM pretreated for 60 to 120 mins followed by Escherichia coli K1 infection for 6 hrs by ELISA", "assay_type": "functional, cell-based", "method_in_brief": "as §2"}, "Mus musculus [7]": {"test_system": "Mus musculus", "test": "Antiseptic activity in Balb/c mouse model of Escherichia coli K1 infection-induced sepsis assessed as reduction in serum endotoxin level at 1 mg/kg, ip pretreated for 1 hr followed by Escherichia coli K1 infection measured after 12 hrs by chromogenic assay", "assay_type": "functional, organism-based", "method_in_brief": "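BALB/c mice dosed i.p. 1 h before i.p. E. coli K1 (1 × 10^6 CFU per mouse), sera taken at 12 h. Serum diluted 10-fold in endotoxin-free PBS, LAL chromogenic end-point assay; background subtracted, quantified against E. coli endotoxin standard, reported as EU·mL−1.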"}, "[8]": {"target": "T1, Toll-like receptor 4 (Mus musculus)", "test": "Inhibition of LPS-induced TLR4 activation in C57BL/6 mouse BMDC assessed as reduction in p38 phosphorylation at 25 uM pretreated for 30 mins followed by LPS-challenge measured after 15 to 90 mins by Western blot analysis", "assay_type": "cell-based", "method_in_brief": "as §1"}, "Mus musculus [9]": {"test_system": "Mus musculus", "test": "Antiinflammatory activity in Balb/c mouse model of LPS-induced endotoxemia assessed as increase in serum IL10 level at 1 mg/kg, ip pretreated for 1 hr followed by LPS-challenge measured after 2 hrs by ELISA", "assay_type": "functional, organism-based", "method_in_brief": "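BALB/c mice were dosed with 1 mg·kg−1 i.p. 1 h before LPS 10 mg·kg−1 i.p. Serum was taken 2 h later, and TNF-α, IL-6 and IL-10 were measured by sandwich ELISA. Means ± SEM.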"}, "Mus musculus [10]": {"test_system": "Mus musculus", "test": "Antiinflammatory activity in Balb/c mouse model of LPS-induced endotoxemia assessed as reduction in TNFalpha level in lungs at 1 mg/kg, ip pretreated for 1 hr followed by LPS-challenge measured after 12 hrs by ELISA", "assay_type": "functional, organism-based", "method_in_brief": "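BALB/c mice got 1 mg·kg−1 i.p. 1 h before i.p. LPS 10 mg·kg−1. After 12 h, TNF-α and IL-6 in lung lysates were measured by sandwich ELISA. Means ± SEM.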"}}, "note": "Calls of active or inactive are those of the source. The rule behind the calls is not given here."}
{"smiles": "COc1ccc(-c2oc3cc(O)cc(O)c3c(=O)c2O)cc1O", "note": "[TAMARIXETIN]", "values": [{"measurement": "inhibition", "setting": "[1]", "result": "Active"}, {"measurement": "inhibition", "setting": "BMDC [2]", "result": "Active"}, {"measurement": "inhibition", "setting": "BMDC [3]", "result": "Active"}, {"measurement": "inhibition", "setting": "BMDC [4]", "result": "inactive"}, {"measurement": "Activity", "setting": "Mus musculus [5]", "result": "Active"}, {"measurement": "inhibition", "setting": "BMDC [6]", "result": "inactive"}, {"measurement": "Activity", "setting": "Mus musculus [7]", "result": "Active"}, {"measurement": "inhibition", "setting": "[8]", "result": "Active"}, {"measurement": "Activity", "setting": "Mus musculus [9]", "result": "Active"}, {"measurement": "Activity", "setting": "Mus musculus [10]", "result": "Active"}]}
